From ChEMBL document CHEMBL1127561, “Novel spirosuccinimide aldose reductase inhibitors derived from isoquinoline-1,3-diones: 2-[(4-bromo-2-fluorophenyl)methyl]-6- fluorospiro[isoquinoline-4(1H),3'-pyrrolidine]-1,2',3,5'(2H)-tetrone and congeners. 1” (J Med Chem, 1994)
Active and inactive are the calls of the source. The calls are words filed in the database; no cut-off is given here.

Tests used:
[1] = Log P value by using Octanol / pH 7.4 buffer; assay type: physicochemical
Method in brief: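 Partition measured between octanol and pH 7.4 buffer.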

[2] = biological target: Aldo-keto reductase family 1 member B1 (Bos taurus) (UniProt P16116); experiment: Inhibition of aldose reductase activity in a partially purified bovine lens preparation at 10e-7 M
Method in brief: (§1)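 Partially purified bovine lens aldose reductase (ammonium sulfate fractionation). NADPH oxidation read at 340 nm, 37 °C, in 30 mM sodium phosphate pH 6.2, 0.2 M LiSO4, […], 1% DMSO. Enzyme was preincubated with inhibitor for 5 min, then the reaction was started with 5 mM DL-glyceraldehyde. Duplicates; IC50 from linear regression of log concentration vs percent inhibition.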

[3] = biological target: Aldo-keto reductase family 1 member B1 (Bos taurus) (UniProt P16116); experiment: Inhibition of aldose reductase activity in a partially purified bovine lens preparation at 4*10e-8 M; method in brief: as §1
Rattus norvegicus [4] = experiment: Percentage Inhibition of galactitol accumulation in the lens of rats fed with the dose of 1.1 mg/kg/day; assay type: functional; conditions: Lens of camera-type eye
Method in brief: (§2)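 Male Sprague-Dawley rats (70-90 g), six per group, fed 20% galactose chow with compound in the diet for 4 days; glucose-fed controls. After a 3-h fast, lens or sciatic nerve galactitol was measured as nmol/mg wet weight. Percent inhibition vs galactose-fed controls, mean ± SEM; ANOVA with Dunnett's test.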

Rattus norvegicus [5] = experiment: Percentage Inhibition of galactitol accumulation in the lens of rats fed with the dose of 3.0 mg/kg/day; assay type: functional; conditions: Lens of camera-type eye; method in brief: as §2
Rattus norvegicus [6] = experiment: Percentage Inhibition of galactitol accumulation in the sciatic nerve of rats fed with the dose of 1.1 mg/kg/day (values are mean of six animals, p<0.01); assay type: functional; method in brief: as §2
Rattus norvegicus [7] = experiment: Percentage Inhibition of galactitol accumulation in the sciatic nerve of rats fed with the dose of 0.5 mg/kg/day; assay type: functional; method in brief: as §2
[8] = biological target: T1, Aldo-keto reductase family 1 member B1 (Bos taurus, UniProt P16116); experiment: In vitro inhibition of aldose reductase activity in a partially purified bovine lens preparation
Rattus norvegicus [9] = experiment: Percentage Inhibition of galactitol accumulation in the sciatic nerve of rats fed with the dose of 1.0 mg/kg/day; assay type: functional; method in brief: as §2
[10] = Half-life In vitro; assay type: ADME
Rattus norvegicus [11] = species: Rattus norvegicus; experiment: Percentage Inhibition of galactitol accumulation in the sciatic nerve of rats
Rattus norvegicus [12] = experiment: Percentage Inhibition of galactitol accumulation in the lens of rats fed with the dose of 1.0 mg/kg/day; NS=Not significant; assay type: functional, organism-based; conditions: Lens of camera-type eye; method in brief: as §2
Rattus norvegicus [13] = experiment: Percentage Inhibition of galactitol accumulation in the sciatic nerve of rats fed with the dose of 1.0 mg/kg/day (values are mean of six animals); assay type: functional; method in brief: as §2
Rattus norvegicus [14] = experiment: Percentage Inhibition of galactitol accumulation in the sciatic nerve of rats fed with the dose of 1.1 mg/kg/day; assay type: functional; method in brief: as §2
Rattus norvegicus [15] = experiment: Percentage Inhibition of galactitol accumulation in the sciatic nerve of rats fed with the dose of 3.0 mg/kg/day; assay type: functional; method in brief: as §2
Rattus norvegicus [16] = experiment: Percentage Inhibition of galactitol accumulation in the lens of rats fed with the dose of 3.0 mg/kg/day; NS=Not significant; assay type: functional, organism-based; conditions: Lens of camera-type eye; method in brief: as §2
Rattus norvegicus [17] = experiment: Percentage Inhibition of galactitol accumulation in the lens of rats fed with the dose of 0.9 mg/kg/day; assay type: functional; conditions: Lens of camera-type eye; method in brief: as §2
Rattus norvegicus [18] = experiment: Percentage Inhibition of galactitol accumulation in the sciatic nerve of rats fed with the dose of 0.9 mg/kg/day; assay type: functional; method in brief: as §2
Rattus norvegicus [19] = experiment: Percentage Inhibition of galactitol accumulation in the sciatic nerve of rats fed with the dose of 0.6 mg/kg/day; assay type: functional; method in brief: as §2
Rattus norvegicus [20] = species: Rattus norvegicus; experiment: Dose at which the tissue level of polyol accumulation was reduced by 50% was evaluated for STZ diabetic rat in sciatic nerve; assay type: functional
Method in brief: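 Male Sprague-Dawley rats (200-250 g, 12 per group) made diabetic with streptozocin 60 mg/kg iv in cold 0.03 M citrate pH 4.5; plasma glucose kept between 300 and 550 mg/dl. Compound was suspended in 2% Tween 80/saline and gavaged daily for 14 days. On day 15, RBC, lens and sciatic nerve polyol was measured. ED50 by nonlinear regression of log dose.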

Rattus norvegicus [21] = species: Rattus norvegicus; experiment: Dose at which the tissue level of polyol accumulation was reduced by 50% was evaluated for galactosemic rat in lens; assay type: functional; conditions: Lens of camera-type eye
Method in brief: (§3)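 Male Sprague-Dawley rats (70-90 g, six per group) fed chow with 20% galactose and compound in the diet for 4 or 14 days. After a 3-h fast, lens and sciatic nerve were removed and frozen, and galactitol was quantitated in nmol/mg wet weight. ED50 from nonlinear regression of log dose vs tissue polyol.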

Rattus norvegicus [22] = species: Rattus norvegicus; experiment: Dose at which the tissue level of polyol accumulation was reduced by 50% was evaluated for galactosemic rat in sciatic nerve; assay type: functional; method in brief: as §3
Rattus norvegicus [23] = experiment: Percentage Inhibition of galactitol accumulation in the lens of rats fed with the dose of 0.8 mg/kg/day; NS=Not significant; assay type: functional, organism-based; conditions: Lens of camera-type eye; method in brief: as §2
Rattus norvegicus [24] = experiment: Percentage Inhibition of galactitol accumulation in the sciatic nerve of rats fed with the dose of 0.8 mg/kg/day; assay type: functional; method in brief: as §2
[25] = biological target: T1, Aldo-keto reductase family 1 member B1; experiment: In vitro inhibition of aldose reductase activity in a partially purified bovine lens preparation at 4*10e-8 M; NS=Not significant; method in brief: as §1
[26] = biological target: T1, Aldo-keto reductase family 1 member B1; experiment: Compound was evaluated In vitro for inhibition of aldose reductase activity in a partially purified bovine lens preparation at 10e-7 M; NS=Not significant; method in brief: as §1

CN1C(=O)c2ccc(Cl)cc2C2(CC(=O)NC2=O)C1=O (configuration not stated)
logD [1]: 0.58 | inhibition [2]: 72% | inhibition [3]: 43% | inhibition in vivo at 1.1 mg/kg/day (Rattus norvegicus [4]): 33% | inhibition in vivo at 3 mg/kg/day (Rattus norvegicus [5]): 59% | inhibition in vivo at 1.1 mg/kg/day (Rattus norvegicus [6]): 75% | inhibition in vivo at 0.5 mg/kg/day (Rattus norvegicus [7]): 54%

CN1C(=O)c2cc(Cl)c(Cl)cc2C2(CC(=O)NC2=O)C1=O (configuration not stated)
inhibition [2]: 89% | inhibition [3]: 84%

O=C1CC2(C(=O)N1)C(=O)N(Cc1ccc(Br)cc1)C(=O)c1ccccc12 (configuration not stated)
IC50 [8]: 22 nM

O=C1CC2(C(=O)N1)C(=O)N(Cc1ccc(Br)cc1F)C(=O)c1cc(F)ccc12 (configuration not stated)
IC50 [8]: 20 nM

Cc1ccc2c(c1)C1(CC(=O)NC1=O)C(=O)N(C)C2=O (configuration not stated)
inhibition [2]: 65% | inhibition [3]: 35%

O=C1CC2(C(=O)N1)C(=O)N(Cc1nc3cc(C(F)(F)F)ccc3s1)C(=O)c1ccc(F)cc12 (configuration not stated)
logD [1]: 3.16 | IC50 [8]: 26 nM | inhibition in vivo at 1 mg/kg/day (Rattus norvegicus [9]): 53%

CN1C(=O)c2ccc([N+](=O)[O-])cc2C2(CC(=O)NC2=O)C1=O (configuration not stated)
inhibition [2]: 71% | inhibition [3]: 53%

O=C1C[C@]2(C(=O)N1)C(=O)N(Cc1ccc(Br)cc1F)C(=O)c1ccc(F)cc12
half-life [10]: 30 min | IC50 [8]: 32 nM | ED50 (Rattus norvegicus [11]): 0.15 mg/kg

CN1C(=O)c2ccc(F)cc2C2(CC(=O)NC2=O)C1=O (configuration not stated)
inhibition [2]: 74% | inhibition [3]: 36%

O=C1CC2(C(=O)N1)C(=O)N(Cc1cccc(C(F)(F)F)c1)C(=O)c1ccccc12 (configuration not stated)
IC50 [8]: 17 nM

O=C1CC2(C(=O)N1)C(=O)N(Cc1ccc(Cl)cc1)C(=O)c1ccccc12 (configuration not stated)
IC50 [8]: 22 nM

Cc1cccc(CN2C(=O)c3ccccc3C3(CC(=O)NC3=O)C2=O)c1 (configuration not stated)
IC50 [8]: 25 nM

O=C1CC2(C(=O)N1)C(=O)N(Cc1ccc(Cl)c(Cl)c1)C(=O)c1ccccc12 (configuration not stated)
logD [1]: 3.09 | IC50 [8]: 22 nM | inhibition (Rattus norvegicus [12]): inactive | inhibition in vivo at 1 mg/kg/day (Rattus norvegicus [13]): 64% | inhibition in vivo at 1.1 mg/kg/day (Rattus norvegicus [14]): 64% | inhibition in vivo at 3 mg/kg/day (Rattus norvegicus [15]): 76% | inhibition (Rattus norvegicus [16]): inactive

CN1C(=O)c2ccc(C(F)(F)F)cc2C2(CC(=O)NC2=O)C1=O (configuration not stated)
inhibition [2]: 64% | inhibition [3]: 46% | inhibition in vivo at 0.9 mg/kg/day (Rattus norvegicus [17]): 20% | inhibition in vivo at 0.9 mg/kg/day (Rattus norvegicus [18]): 38%

O=C1CC2(C(=O)N1)C(=O)N(Cc1ccc(Br)cc1F)C(=O)c1cccc(F)c12 (configuration not stated)
IC50 [8]: 21 nM | inhibition in vivo at 0.5 mg/kg/day (Rattus norvegicus [7]): 52%

O=C1CC2(C(=O)N1)C(=O)N(Cc1ccc(Br)cc1F)C(=O)c1ccc(Cl)cc12 (configuration not stated)
IC50 [8]: 30 nM | inhibition in vivo at 0.6 mg/kg/day (Rattus norvegicus [19]): 29%

O=C1CC2(C(=O)N1)C(=O)N(Cc1nc3ccccc3s1)C(=O)c1ccc(F)cc12 (configuration not stated)
IC50 [8]: 18 nM

O=C1CC2(C(=O)N1)C(=O)N(Cc1ccc(Br)cc1F)C(=O)c1ccccc12 (configuration not stated)
logD [1]: 2.74 | ED50 (Rattus norvegicus [20]): 0.07 mg/kg/day | ED50 (Rattus norvegicus [21]): ~10 mg/kg/day | ED50 (Rattus norvegicus [22]): 0.3 mg/kg/day | inhibition (Rattus norvegicus [23]): inactive | inhibition in vivo at 0.5 mg/kg/day (Rattus norvegicus [7]): 82% | inhibition in vivo at 0.8 mg/kg/day (Rattus norvegicus [24]): 88%

CCCN1C(=O)c2ccccc2C2(CC(=O)NC2=O)C1=O (configuration not stated)
inhibition [2]: 19%

CON1C(=O)c2ccccc2C2(CC(=O)NC2=O)C1=O (configuration not stated)
IC50 [25]: Not Active | IC50 [26]: Not Active

CN1C(=O)c2cc(Cl)ccc2C2(CC(=O)NC2=O)C1=O (configuration not stated)
inhibition [2]: 61% | inhibition [3]: 34%

COc1cc2c(cc1Cl)C1(CC(=O)NC1=O)C(=O)N(C)C2=O (configuration not stated)
inhibition [2]: 84% | inhibition [3]: 66% | inhibition in vivo at 0.5 mg/kg/day (Rattus norvegicus [7]): 51%
